The results in this text go back to ChEMBL document CHEMBL1151770, “Cespihypotins Q-V, verticillene diterpenoids from Cespitularia hypotentaculata” (2008).

Where only a bound is given, the exact number is not on record here.

For experiment [1], the system named is Daoy. Put plainly: Cytotoxicity against human Daoy cells by MTT assay. The conditions noted are these: read-out: ED50 (the source's name). The experiment is classed as functional. In short, it runs like this: (§1)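 Cells grown in serum-supplemented RPMI-1640 at 37 °C, 5% CO2. Seeded at 2880 cells/well for 4 h, then samples added at 1, 10, 20 and 40 µg/mL and incubated 3 days at 37 °C. MTT added for 5 h, formazan dissolved in DMSO, absorbance read at 550 nm. ED50 is the concentration giving 50% reduction of absorbance relative to untreated cells.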
Background: Tetrazolium dyes change colour on reduction, which living cells bring about.

Experiment [2] has as its system WiDr. Put plainly: Cytotoxicity against human WiDr cells by MTT assay. The note with it: read-out: ED50 (the source's name). The experiment is classed as functional. In short, it runs like this: as §1

For the compound `C=C1CC[C@@H]2CC[C@]34O[C@@]3(C2(C)C)[C@@](O)(C/C(C)=C/C(=O)C1)O[C@H]4OC`, the EC50 came to 40 µM in experiment [1] and 54 µM in experiment [2].

For `C=C1CC[C@@H]2CCC3=C(C2(C)C)[C@@](OC)(C/C(C)=C/[C@@H](O)C1)O[C@H]3OC` [CESPIHYPOTIN Q], the EC50 in experiment [1] and in experiment [2] was greater than 55 µM throughout.

`C=C1CC[C@@H]2CCC3=C([C@@H](C/C(C)=C/C(=O)C1)OC3=O)C2(C)C` [CESPIHYPOTIN R]: the EC50 in experiment [1] is greater than 55 µM; in experiment [2], 50 µM.

For `C=C1CC[C@@H]2CCC(=O)[C@@](O)([C@@H](O)C/C(C)=C/C(=O)C1)C2(C)C` [CESPIHYPOTIN T], the EC50 came to 9.3 µM in experiment [1] and 7.5 µM in experiment [2].

Regarding `C=C1CC[C@@H]2CCC3=C([C@@H](C[C@]4(C)O[C@H]4[C@@H](O)C1)OC3=O)C2(C)C` [CESPIHYPOTIN U], the EC50 in experiment [1] and in experiment [2] was greater than 60 µM in each case.

In the case of `C=C1CC[C@@H]2CCC3=C(C2(C)C)[C@](O)(C/C(C)=C/[C@@H](O)C1)OC3=O` [CESPIHYPOTIN V], the EC50 in experiment [1] was 60 µM; in experiment [2] it was greater than 60 µM.

With `CO[C@@]12[C@H](COC(N)=O)C3=C(C(=O)C(C)=C(N)C3=O)N1C[C@@H]1N[C@@H]12` [MITOMYCIN], the EC50 in experiment [1] was found to be 0.21 µM; in experiment [2] it was 0.18 µM.
